Experiments:
[1] = biological target: T1, ATX (Homo sapiens, UniProt Q13822); assay: ATX activity assay with pNP-TMP substrate; assay type: biochemical; conditions: read-out: pNP-TMP Inhibition (%)
In short: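 Runs were in triplicate with human FLAG-fusion ATX, purified, at 10 nM, 10 µM test compound and 1 mM pNP-TMP. Buffer was 50 mM Tris pH 8.0 containing 30 µM BSA, 1 mM CaCl2, 1 mM MgCl2, 5 mM KCl and 140 mM NaCl. Absorbance at 405 nm was read every 2 min over 60 min at 37°C. Values were scaled between no-enzyme (0%) and uninhibited enzyme (100%). Interference control used 100 µM para-nitrophenol ± compound.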

[2] = biological target: LPA2 (Homo sapiens, UniProt Q9HBW0); assay: Calcium mobilization assay, potentiation of LPA effect at LPA2; assay type: cell-based; conditions: supplemental figure
Chain of LPA2 (Q9HBW0 whole entry, species assumed): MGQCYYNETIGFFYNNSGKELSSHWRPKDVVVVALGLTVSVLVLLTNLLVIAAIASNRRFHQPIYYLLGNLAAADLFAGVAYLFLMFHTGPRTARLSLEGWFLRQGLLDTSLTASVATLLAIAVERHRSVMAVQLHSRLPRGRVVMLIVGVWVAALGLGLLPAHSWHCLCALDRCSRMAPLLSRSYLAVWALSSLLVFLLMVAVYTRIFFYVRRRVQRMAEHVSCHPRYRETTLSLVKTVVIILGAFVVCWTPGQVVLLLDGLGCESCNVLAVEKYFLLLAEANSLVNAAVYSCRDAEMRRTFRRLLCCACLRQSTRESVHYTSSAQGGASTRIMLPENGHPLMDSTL

[3] = biological target: T1, ATX; assay: ATX activity assay with FS-3 substrate; assay type: biochemical; conditions: for inhibition at 10 µM: read-out: FS-3 Inhibition (%), 10 μM compound, 10 nM ATX, 1 μM FS-3
In short: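 Purified human FLAG-tagged ATX at 10 nM with 10 µM test compound and 1 µM FS-3 in 50 mM Tris pH 8.0, 30 µM BSA, 1 mM CaCl2, 1 mM MgCl2, 5 mM KCl, 140 mM NaCl. Fluorescence (ex 485/em 520 nm) was read every 2 min for 60 min at 37°C, in triplicate. Signal was normalized to no-ATX (0%) and ATX-without-compound (100%). Interference was checked with 100 nM carboxyfluorescein ± compound.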

SMILES | inhibition at 10 µM [1] | other results
O=C(COc1ccccc1F)N1CCN(c2cccc([N+](=O)[O-])c2)CC1 [Analog 13, 2-(2-fluorophenoxy)-1-(4-(3-nitrophenyl)piperazin-1-yl)ethanone] | -14.7 ± 2.9% | –
O=C(COc1cc(Cl)cc(Cl)c1)N1CCN(c2cccc([N+](=O)[O-])c2)CC1 [Analog 22, 2-(3,5-dichlorophenoxy)-1-(4-(3-nitrophenyl)piperazin-1-yl)ethanone] | – | potentiation of LPA effects at LPA2 [2]: modest potentiation of LPA effects at LPA2
O=C(COc1ccccc1Cl)N1CCN(c2ccc([N+](=O)[O-])cc2)CC1 [Analog 23, 2-(2-chlorophenoxy)-1-(4-(4-nitrophenyl)piperazin-1-yl)ethanone] | -11.9 ± 1.3% | –
O=C(COc1ccccc1F)N1CCN(c2ccc([N+](=O)[O-])cc2)CC1 [Analog 24, 2-(2-fluorophenoxy)-1-(4-(4-nitrophenyl)piperazin-1-yl)ethanone] | -22.7 ± 4.2% | –
O=C(COc1cccc(F)c1)N1CCN(c2ccc([N+](=O)[O-])cc2)CC1 [Analog 27, 2-(3-fluorophenoxy)-1-(4-(4-nitrophenyl)piperazin-1-yl)ethanone] | -14.1 ± 2.3% | –
O=C(COc1ccc(F)cc1)N1CCN(c2ccc([N+](=O)[O-])cc2)CC1 [Analog 30, 2-(4-fluorophenoxy)-1-(4-(4-nitrophenyl)piperazin-1-yl)ethanone] | -12.1 ± 1.2% | –
O=C(COc1ccc(Cl)cc1Cl)N1CCN(c2ccc([N+](=O)[O-])cc2)CC1 [Analog 32, 2-(2,4-dichlorophenoxy)-1-(4-(4-nitrophenyl)piperazin-1-yl)ethanone] | -14.9 ± 4.7% | –
O=C(O)c1ccc(N2CCN(C(=O)COc3ccccc3F)CC2)cc1 [Analog 57, 4-(4-(2-(2-fluorophenoxy)acetyl)piperazin-1-yl)benzoic acid] | -12 ± 6% | –
O=C(O)c1ccc(N2CCN(C(=O)COc3cccc(F)c3)CC2)cc1 [Analog 60, 4-(4-(2-(3-fluorophenoxy)acetyl)piperazin-1-yl)benzoic acid] | -36.5 ± 6.3% | –
O=C(O)c1ccc(N2CCN(C(=O)COc3cccc(C(F)(F)F)c3)CC2)cc1 [Analog 61, 4-(4-(2-(3-(trifluoromethyl)phenoxy)acetyl)piperazin-1-yl)benzoic acid] | -11.4 ± 2.6% | –
COc1ccc2c(c1)C(NCc1cc(OC)c(OC)cc1N)CCO2 (stereo not shown) [GRI 93694] | – | inhibition at 10 µM [3]: 48 ± 4.4%
CCCCCCCCCCCCCC(=O)NC(CCC(=O)O)C(=O)O (stereo not shown) [GRI 96880] | – | inhibition at 10 µM [3]: 54.1 ± 0.2%
O=C(CCCOc1ccc(Cl)cc1Cl)N1CCN(c2ccc([N+](=O)[O-])cc2)CC1 [GRI 392104] | – | inhibition at 10 µM [3]: 65.5 ± 3.2%
CC(=O)OC1(C(=O)COC(=O)c2ccco2)CC2CCC3C4C=CC(=O)CC4(C)CCC3C2(C)C1 (stereo not shown) [GRI 519441] | -45.4 ± 2.5% | inhibition at 10 µM [3]: 59.7 ± 1.7%
CC(C)(C)CN(Cc1cccc(CN)c1)C(=O)c1ccc(-c2ccc(F)cc2)nc1 [GRI 792685] | – | FS-3 Inhibition (%) ([3]; 10 μM compound, 10 nM ATX, 1 μM FS-3): false positive

Source: PMC5023007 (Bioorganic & medicinal chemistry, 2016)
